Results on 2 compounds are retold here after ChEMBL document CHEMBL3244237, “Differences in antischistosomal and mutagenic properties between an isothiocyano- and an isocyanonitrodiphenylamine” (J Med Chem, 1977).

The test system of data set [1] is Salmonella typhimurium. Briefly: Mutagenic activity in Salmonella typhimurium TA-98 at 158 nmol/plate by Ames test. The class given is toxicity, organism-based. The following applies: salmonella enterica subsp. enterica serovar typhimurium.
Data set [2] concerns Schistosoma japonicum. Briefly: Antischistosomal activity against Schistosoma japonicum infected mouse assessed as mouse with parasital cures at 7 mg/kg, po single dose. The class given is functional.
The subject of data set [3] is Schistosoma japonicum. As to the kind of experiment: Antischistosomal activity against Schistosoma japonicum infected mouse assessed as reduction in number of worms at 20 mg/kg, po single dose. The class given is functional.
The subject of data set [4] is Salmonella typhimurium. As to the kind of experiment: Mutagenic activity in Salmonella typhimurium TA-100 at 5 nmol/plate by Ames test in presence of rat liver microsomes S9 fraction. The class given is toxicity, organism-based. To be noted: salmonella enterica subsp. enterica serovar typhimurium. A general note: The Ames test uses bacterial strains that need an amino acid and regain growth without it when mutated back.

Data set [5] deals with Salmonella typhimurium. Briefly: Mutagenic activity in Salmonella typhimurium TA-98 at 158 nmol/plate by Ames test in presence of rat liver microsomes S9 fraction. It counts as toxicity, organism-based. The following applies: salmonella enterica subsp. enterica serovar typhimurium.
The subject of data set [6] is Salmonella typhimurium. As to the kind of experiment: Mutagenic activity in Salmonella typhimurium TA-100 at 158 nmol/plate by Ames test in presence of rat liver microsomes S9 fraction. It counts as toxicity, organism-based. To be noted: salmonella enterica subsp. enterica serovar typhimurium.
In data set [7] the test system is Schistosoma japonicum. Briefly: Antischistosomal activity against Schistosoma japonicum infected mouse assessed as reduction in number of worms at 10 mg/kg, po single dose. The class given is functional.
Data set [8] deals with Salmonella typhimurium. As to the kind of experiment: Mutagenic activity in Salmonella typhimurium TA-100 at 5 nmol/plate by Ames test. To be noted: salmonella enterica subsp. enterica serovar typhimurium. The class given is toxicity, organism-based.
Data set [9] relates to Schistosoma japonicum. As to the kind of experiment: Antischistosomal activity against Schistosoma japonicum infected mouse assessed as mouse with parasital cures at 20 mg/kg, po single dose. The class given is functional.
The subject of data set [10] is Salmonella typhimurium. Briefly: Mutagenic activity in Salmonella typhimurium TA-98 at 53 nmol/plate by Ames test in presence of rat liver microsomes S9 fraction. It counts as toxicity, organism-based. To be noted: salmonella enterica subsp. enterica serovar typhimurium.
Data set [11] relates to Salmonella typhimurium. Briefly: Mutagenic activity in Salmonella typhimurium TA-100 at 53 nmol/plate by Ames test in presence of rat liver microsomes S9 fraction. To be noted: salmonella enterica subsp. enterica serovar typhimurium. It counts as toxicity, organism-based.
Data set [12] deals with Salmonella typhimurium. Briefly: Mutagenic activity in Salmonella typhimurium TA-98 at 53 nmol/plate by Ames test. The class given is toxicity, organism-based. To be noted: salmonella enterica subsp. enterica serovar typhimurium.
The test system of data set [13] is Salmonella typhimurium. As to the kind of experiment: Mutagenic activity in Salmonella typhimurium TA-100 at 158 nmol/plate by Ames test. It counts as toxicity, organism-based. To be noted: salmonella enterica subsp. enterica serovar typhimurium.
For data set [14], the system named is Schistosoma japonicum. As to the kind of experiment: Antischistosomal activity against Schistosoma japonicum infected mouse assessed as mouse with parasital cures at 5 mg/kg, po single dose. The class given is functional.
Data set [15] concerns Salmonella typhimurium. As to the kind of experiment: Mutagenic activity in Salmonella typhimurium TA-98 at 16 nmol/plate by Ames test. The class given is toxicity, organism-based. The following applies: salmonella enterica subsp. enterica serovar typhimurium.
Data set [16] relates to Salmonella typhimurium. Briefly: Mutagenic activity in Salmonella typhimurium TA-100 at 53 nmol/plate by Ames test. It counts as toxicity, organism-based. To be noted: salmonella enterica subsp. enterica serovar typhimurium.
Data set [17] concerns Salmonella typhimurium. As to the kind of experiment: Mutagenic activity in Salmonella typhimurium TA-98 at 5 nmol/plate by Ames test in presence of rat liver microsomes S9 fraction. It counts as toxicity, organism-based. To be noted: salmonella enterica subsp. enterica serovar typhimurium.
For data set [18], the system named is Salmonella typhimurium. Briefly: Mutagenic activity in Salmonella typhimurium TA-98 at 5 nmol/plate by Ames test. It counts as toxicity, organism-based. The following applies: salmonella enterica subsp. enterica serovar typhimurium.
Data set [19] concerns Salmonella typhimurium. Briefly: Mutagenic activity in Salmonella typhimurium TA-100 at 16 nmol/plate by Ames test. It counts as toxicity, organism-based. The following applies: salmonella enterica subsp. enterica serovar typhimurium.
In data set [20] the test system is Salmonella typhimurium. Briefly: Mutagenic activity in Salmonella typhimurium TA-98 at 16 nmol/plate by Ames test in presence of rat liver microsomes S9 fraction. The following applies: salmonella enterica subsp. enterica serovar typhimurium. The class given is toxicity, organism-based.
Data set [21] relates to Schistosoma japonicum. As to the kind of experiment: Antischistosomal activity against Schistosoma japonicum infected mouse assessed as mouse with parasital cures at 10 mg/kg, po single dose. The class given is functional.
Data set [22] relates to Schistosoma japonicum. Briefly: Antischistosomal activity against Schistosoma japonicum infected mouse assessed as reduction in number of worms at 7 mg/kg, po single dose. The class given is functional.
The test system of data set [23] is Schistosoma japonicum. Briefly: Antischistosomal activity against Schistosoma japonicum infected mouse assessed as reduction in number of worms at 5 mg/kg, po single dose. It counts as functional.
Data set [24] relates to Salmonella typhimurium. As to the kind of experiment: Mutagenic activity in Salmonella typhimurium TA-100 at 16 nmol/plate by Ames test in presence of rat liver microsomes S9 fraction. It counts as toxicity, organism-based. The following applies: salmonella enterica subsp. enterica serovar typhimurium.
For data set [25], the system named is Salmonella typhimurium. Briefly: Mutagenic activity in Salmonella typhimurium TA-100 at 17 nmol/plate by Ames test in presence of rat liver microsomes S9 fraction. It counts as toxicity, organism-based. To be noted: salmonella enterica subsp. enterica serovar typhimurium. The method, boiled down: (§1)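 Ames plate-incorporation assay in Salmonella typhimurium TA-98 or TA-100 with rat liver microsomal S9 fraction. Compound was dissolved in Me2SO, with final Me2SO held at 0.1 mL per 15 mL medium on every plate, controls included. The top level tested was near that giving 10% growth inhibition. Read-out was revertant count in excess of solvent controls.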

Data set [26] concerns Salmonella typhimurium. Briefly: Mutagenic activity in Salmonella typhimurium TA-100 at 17 nmol/plate by Ames test. The class given is toxicity, organism-based. The following applies: salmonella enterica subsp. enterica serovar typhimurium. The method, boiled down:
(§2)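 Ames plate-incorporation assay in Salmonella typhimurium TA-98 or TA-100 without rat liver S9. Compound was dissolved in Me2SO, with final Me2SO held at 0.1 mL per 15 mL medium on every plate, controls included. The top level tested was near that giving 10% growth inhibition. Read-out was revertant count in excess of solvent controls.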

Data set [27] relates to Schistosoma japonicum. As to the kind of experiment: Antischistosomal activity against Schistosoma japonicum infected mouse assessed as mouse with parasital cures at 250 mg/kg, po single dose. It counts as functional.
Data set [28] has as its system Schistosoma japonicum. As to the kind of experiment: Antischistosomal activity against Schistosoma japonicum infected mouse assessed as reduction in number of worms at 50 mg/kg, po single dose. The class given is functional.
Data set [29] has as its system Schistosoma japonicum. Briefly: Antischistosomal activity against Schistosoma japonicum infected mouse assessed as reduction in number of worms at 125 mg/kg, po single dose. The class given is functional.
For data set [30], the system named is Schistosoma japonicum. Briefly: Antischistosomal activity against Schistosoma japonicum infected mouse assessed as reduction in number of worms at 250 mg/kg, po single dose. It counts as functional.
For data set [31], the system named is Schistosoma japonicum. As to the kind of experiment: Antischistosomal activity against Schistosoma japonicum infected mouse assessed as mouse with parasital cures at 50 mg/kg, po single dose. It counts as functional.
Data set [32] concerns Salmonella typhimurium. As to the kind of experiment: Mutagenic activity in Salmonella typhimurium TA-98 at 60 nmol/plate by Ames test. It counts as toxicity, organism-based. To be noted: salmonella enterica subsp. enterica serovar typhimurium. The method, boiled down: as §2
The test system of data set [33] is Salmonella typhimurium. As to the kind of experiment: Mutagenic activity in Salmonella typhimurium TA-100 at 60 nmol/plate by Ames test. The class given is toxicity, organism-based. The following applies: salmonella enterica subsp. enterica serovar typhimurium. The method, boiled down:
as §2

The test system of data set [34] is Salmonella typhimurium. As to the kind of experiment: Mutagenic activity in Salmonella typhimurium TA-98 at 17 nmol/plate by Ames test in presence of rat liver microsomes S9 fraction. To be noted: salmonella enterica subsp. enterica serovar typhimurium. The class given is toxicity, organism-based. The method, boiled down: as §1
Data set [35] has as its system Salmonella typhimurium. As to the kind of experiment: Mutagenic activity in Salmonella typhimurium TA-98 at 60 nmol/plate by Ames test in presence of rat liver microsomes S9 fraction. The class given is toxicity, organism-based. To be noted: salmonella enterica subsp. enterica serovar typhimurium. The method, boiled down: as §1
Data set [36] relates to Salmonella typhimurium. As to the kind of experiment: Mutagenic activity in Salmonella typhimurium TA-100 at 60 nmol/plate by Ames test in presence of rat liver microsomes S9 fraction. To be noted: salmonella enterica subsp. enterica serovar typhimurium. It counts as toxicity, organism-based. The method, boiled down: as §1
Data set [37] deals with Salmonella typhimurium. As to the kind of experiment: Mutagenic activity in Salmonella typhimurium TA-98 at 17 nmol/plate by Ames test. It counts as toxicity, organism-based. The following applies: salmonella enterica subsp. enterica serovar typhimurium. The method, boiled down: as §2
Data set [38] concerns Schistosoma japonicum. As to the kind of experiment: Antischistosomal activity against Schistosoma japonicum infected mouse assessed as mouse with parasital cures at 125 mg/kg, po single dose. The class given is functional.
Data set [39] deals with Schistosoma japonicum. Briefly: Antischistosomal activity against Schistosoma japonicum infected mouse assessed as reduction in number of worms at 500 mg/kg, po single dose. The class given is functional.
The test system of data set [40] is Schistosoma japonicum. As to the kind of experiment: Antischistosomal activity against Schistosoma japonicum infected mouse assessed as mouse with parasital cures at 500 mg/kg, po single dose. The class given is functional.

A word on the inhibition in vivo: it is the change of the read-out against control, counted positive when it falls.

`O=[N+]([O-])c1ccc(Nc2ccc(N=C=S)cc2)cc1` [AMOSCANATE]: the Activity result is given as “Non-toxic” in the data set with Salmonella typhimurium [1]; 25% with Schistosoma japonicum [2]; “Non-toxic” in the data set with Salmonella typhimurium [4]; “Non-toxic” in the data set with Salmonella typhimurium [5]; “Non-toxic” in the data set with Salmonella typhimurium [6]; “Non-toxic” in the data set on Salmonella typhimurium [8]. In addition, the Activity is recorded as 100% in the data set with Schistosoma japonicum [9]; “Non-toxic” in the data set with Salmonella typhimurium [10]; “Non-toxic” in the data set on Salmonella typhimurium [11]; “Non-toxic” in the data set with Salmonella typhimurium [12]; “Non-toxic” in the data set on Salmonella typhimurium [13]; 14% in the data set with Schistosoma japonicum [14]. Further, the Activity result in the data set with Salmonella typhimurium [15], in the data set on Salmonella typhimurium [16], with Salmonella typhimurium [17], in the data set with Salmonella typhimurium [18], in the data set on Salmonella typhimurium [19] and with Salmonella typhimurium [20] was “Non-toxic” in each case. The Activity in the data set with Schistosoma japonicum [21] is 92%; in the data set with Salmonella typhimurium [24], “Non-toxic”. For the same compound, in the data set with Schistosoma japonicum [3], the inhibition in vivo at 20 mg/kg stood at 100%. Besides, the inhibition in vivo at 10 mg/kg with Schistosoma japonicum [7] came out at 99%. The inhibition in vivo at 7 mg/kg with Schistosoma japonicum [22] was found to be 82%. In the data set with Schistosoma japonicum [23], the inhibition in vivo at 5 mg/kg came to 68%.

Take `O=C=Nc1ccc(Nc2ccc([N+](=O)[O-])cc2)cc1`: the Activity entry with Salmonella typhimurium [25] was “Toxic”; with Salmonella typhimurium [26], “Toxic”; in the data set on Schistosoma japonicum [27], 0%; in the data set with Schistosoma japonicum [31] it was 0%; in the data set on Salmonella typhimurium [32], “Toxic”; in the data set with Salmonella typhimurium [33], “Toxic”. Moreover, the Activity entry was “Toxic” in the data set on Salmonella typhimurium [34]; “Toxic” with Salmonella typhimurium [35]; “Toxic” in the data set with Salmonella typhimurium [36]; “Toxic” with Salmonella typhimurium [37]; 0% in the data set with Schistosoma japonicum [38]; 0% in the data set with Schistosoma japonicum [40]. The inhibition in vivo at 50 mg/kg in the data set on Schistosoma japonicum [28] was 0%. For the same compound, the inhibition in vivo at 125 mg/kg in the data set on Schistosoma japonicum [29] stood at 0%. In addition, the inhibition in vivo at 250 mg/kg in the data set on Schistosoma japonicum [30] is 0%. In addition, in the data set with Schistosoma japonicum [39], the inhibition in vivo at 500 mg/kg came out at 0%.
